# How the values were obtained:
# [1] = system: Mycobacterium tuberculosis; assay: In vitro activity against Mycobacterium. tuberculosis (strain type-ATCC 35828)at pH 6.6; type: functional
# Procedure, shortened: (§1)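 Twofold serial dilutions (200–3.12 µg/mL) in 7H10 agar with 10% OADC enrichment at pH 6.6, in compartmented plates. Plates were stored at 4 °C and used within 24–48 h. A no-drug compartment served as control for each isolate. Plates were incubated for 4 weeks at 37 °C. MIC was the lowest concentration giving 99% (2 log) growth inhibition.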
# [2] = system: Mycobacterium tuberculosis; assay: In vitro activity against Mycobacterium. tuberculosis (strain type-ATCC 35828)at pH 5.8; type: functional
# Procedure, shortened: (§2)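 Middlebrook 7H10 agar plus 10% OADC at pH 5.8 in compartmented plates, with serial twofold dilutions from 200 to 3.12 µg/mL. Plates were prepared 24–48 h before use and stored at 4 °C. A drug-free compartment was included per isolate. Incubation was 37 °C for 4 weeks. MIC was the lowest level producing 99% (2 log) inhibition of growth.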
# Mycobacterium kansasii [3] = assay: In vitro activity against Mycobacterium. kansasii (strain type-SWK).at pH 6.6; type: functional
# Procedure, shortened: (§3)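 MIC for pyrazinamide-resistant isolate SWK by agar dilution in Middlebrook 7H10 with 10% OADC at pH 6.6. Serial 2-fold dilutions run 200–3.12 µg/mL in compartmented plates prepared 24–48 h in advance and stored at 4 °C. A drug-free control is included. Plates were held at 37 °C for 4 weeks. The endpoint is 99% (2 log) inhibition of growth.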
# [4] = system: Mycobacterium tuberculosis; assay: In vitro activity against Mycobacterium. tuberculosis (strain type-H37Rv) at pH 6.6; type: functional; conditions: Mycobacterium tuberculosis; read-out: MIC
# Mycobacterium kansasii [5] = assay: In vitro activity against Mycobacterium. kansasii (strain type-SWK).at pH 5.8; type: functional
# Procedure, shortened: (§4)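 Pyrazinamide-resistant isolate SWK tested on Middlebrook 7H10 agar plus 10% OADC adjusted to pH 5.8. Compartmented plates hold 2-fold dilutions from 200 to 3.12 µg/mL, prepared 24–48 h before use and kept at 4 °C, with a drug-free compartment. Incubation was 37 °C for 4 weeks. MIC is the lowest level causing 99% (2 log) growth inhibition.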
# [6] = system: Mycobacterium tuberculosis; assay: In vitro activity against Mycobacterium. tuberculosis (strain type-H37Rv) at pH 5.8; type: functional; conditions: Mycobacterium tuberculosis; read-out: MIC
# Mycobacterium kansasii [7] = assay: In vitro activity against Mycobacterium strain SCH (Mycobacterium kansasii); type: functional
# Procedure, shortened: (§5)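 Agar dilution MIC against pyrazinamide-resistant clinical isolates on Middlebrook 7H10 agar with 10% OADC at pH 5.8 or pH 6.6. Serial 2-fold dilutions span 200–3.12 µg/mL in compartmented plates made 24–48 h ahead and stored at 4 °C. Each isolate has a drug-free control. Plates were incubated at 37 °C for 4 weeks. MIC is the lowest concentration giving 99% (2 log) growth inhibition.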
# [8] = system: Mycobacterium tuberculosis; assay: In vitro activity against Mycobacterium strain DOL (Mycobacterium tuberculosis); type: functional; conditions: Mycobacterium tuberculosis; read-out: MIC
# [9] = system: Mycobacterium tuberculosis; assay: In vitro activity against Mycobacterium strain LEL (Mycobacterium tuberculosis); type: functional
# [10] = system: Mycobacterium tuberculosis; assay: In vitro activity against Mycobacterium. tuberculosis (strain type-BUR)at pH 5.8; type: functional
# [11] = system: Mycobacterium tuberculosis; assay: In vitro activity against Mycobacterium strain DUB (Mycobacterium tuberculosis); type: functional
# [12] = system: Mycobacterium tuberculosis; assay: In vitro activity against Mycobacterium strain GLA (Mycobacterium tuberculosis)
# Mycobacterium kansasii [13] = assay: In vitro activity against Mycobacterium strain SWK (Mycobacterium kansasii); type: functional; procedure, shortened: as §5
# [14] = system: Mycobacterium tuberculosis; assay: (§6) In vitro activity against Mycobacterium strain DOU (Mycobacterium tuberculosis); type: functional
# Procedure, shortened: (§7)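 Agar dilution in compartmented plates of Middlebrook 7H10 agar with 10% OADC, adjusted to pH 5.8 or pH 6.6. Twofold compound dilutions spanned 200–3.12 µg/mL. Plates were made 24–48 h ahead and held at 4 °C. MIC (µg/mL) was the lowest concentration giving 99% (2 log) growth inhibition.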
# [15] = system: Mycobacterium tuberculosis; assay: In vitro activity against Mycobacterium strain MCQ (Mycobacterium tuberculosis); type: functional; procedure, shortened: as §7
# [16] = system: Mycobacterium tuberculosis; assay: In vitro activity against Mycobacterium strain ING (Mycobacterium tuberculosis); type: functional; procedure, shortened: as §7
# [17] = system: Mycobacterium tuberculosis; assay: In vitro activity against Mycobacterium strain BAK (Mycobacterium tuberculosis); type: functional; conditions: Mycobacterium tuberculosis; read-out: MIC
# [18] = system: Mycobacterium tuberculosis; assay: In vitro activity against Mycobacterium strain WOO (Mycobacterium tuberculosis); type: functional; procedure, shortened: as §7
# Mycobacterium kansasii [19] = assay: In vitro activity against Mycobacterium. kansasii (strain type-SWK)at pH 5.8; type: functional; procedure, shortened: as §4
# Mycobacterium kansasii [20] = assay: In vitro activity against Mycobacterium. kansasii (strain type-SWK)at pH 6.6; type: functional; procedure, shortened: as §3
# [21] = system: Mycobacterium tuberculosis; assay: In vitro activity against Mycobacterium strain ATCC 35828 (Mycobacterium tuberculosis); type: functional; procedure, shortened: as §7
# [22] = system: Mycobacterium tuberculosis; assay: In vitro activity against Mycobacterium strain BUR (Mycobacterium tuberculosis); type: functional; procedure, shortened: as §7
# [23] = system: Mycobacterium tuberculosis; assay: In vitro activity against Mycobacterium strain SMA (Mycobacterium tuberculosis); type: functional
# [24] = system: Mycobacterium tuberculosis; assay: In vitro activity against Mycobacterium strain CES (Mycobacterium tuberculosis); type: functional; procedure, shortened: as §7
# [25] = system: Mycobacterium tuberculosis; assay: In vitro activity against Mycobacterium. tuberculosis (strain type-BUR)at pH 6.6; type: functional; procedure, shortened: as §1
# [26] = system: Mycobacterium tuberculosis; assay: In vitro inhibitory activity against Mycobacterium tuberculosis (strain type-ATCC 35828)at pH 6.6; type: functional; procedure, shortened: as §1
# Mycobacterium kansasii [27] = assay: In vitro activity inhibitory against Mycobacterium. kansasii (strain type-SWK) at pH 5.8; type: functional; procedure, shortened: as §4
# [28] = system: Mycobacterium tuberculosis; assay: In vitro inhibitory activity against Mycobacterium tuberculosis (strain type-H37Rv) at pH 6.6; type: functional
# [29] = system: Mycobacterium tuberculosis; assay: In vitro inhibitory activity against Mycobacterium tuberculosis (strain type-H37Rv) at pH 5.8; type: functional; procedure, shortened: as §2
# [30] = system: Mycobacterium tuberculosis; assay: as §6
# [31] = system: Mycobacterium tuberculosis; assay: In vitro inhibitory activity against Mycobacterium strain MCQ (Mycobacterium tuberculosis)
# [32] = system: Mycobacterium tuberculosis; assay: In vitro inhibitory activity against Mycobacterium strain WOO (Mycobacterium tuberculosis)
# [33] = system: Mycobacterium tuberculosis; assay: In vitro inhibitory activity against Mycobacterium strain ING (Mycobacterium tuberculosis); type: functional; procedure, shortened: as §7
# [34] = system: Mycobacterium tuberculosis; assay: In vitro inhibitory activity against Mycobacterium strain BUR (Mycobacterium tuberculosis)
# [35] = system: Mycobacterium tuberculosis; assay: (§8) In vitro inhibitory activity against Mycobacterium tuberculosis (strain type-BUR) at pH 5.8
# [36] = system: Mycobacterium tuberculosis; assay: In vitro inhibitory activity against Mycobacterium tuberculosis (strain type-BUR) at pH 6.6; type: functional; procedure, shortened: as §1
# [37] = system: Mycobacterium tuberculosis; assay: In vitro inhibitory activity against Mycobacterium strain GLA (Mycobacterium tuberculosis); type: functional; procedure, shortened: as §7
# [38] = system: Mycobacterium tuberculosis; assay: In vitro inhibitory activity against Mycobacterium strains on BAK (Mycobacterium tuberculosis)
# [39] = system: Mycobacterium tuberculosis; assay: In vitro inhibitory activity against Mycobacterium strain LEL (Mycobacterium tuberculosis); type: functional; procedure, shortened: as §7
# [40] = system: Mycobacterium tuberculosis; assay: In vitro activity against Mycobacterium strains on SMA (Mycobacterium tuberculosis)
# [41] = system: Mycobacterium tuberculosis; assay: In vitro activity against Mycobacterium strains on DOL (Mycobacterium tuberculosis)
# Mycobacterium kansasii [42] = assay: In vitro inhibitory activity inhibitory against Mycobacterium. kansasii (strain type-SWK) at pH 6.6; type: functional; procedure, shortened: as §3
# [43] = system: Mycobacterium tuberculosis; assay: In vitro inhibitory activity against Mycobacterium strain DUB (Mycobacterium tuberculosis)
# [44] = system: Mycobacterium tuberculosis; assay: In vitro inhibitory activity against Mycobacterium tuberculosis (strain type-ATCC 35828) at pH 5.8; type: functional; procedure, shortened: as §2
# Mycobacterium kansasii [45] = assay: In vitro inhibitory activity against Mycobacterium kansasii (strain type-SWK) at pH 5.8; type: functional; procedure, shortened: as §4
# Mycobacterium kansasii [46] = assay: In vitro inhibitory activity against Mycobacterium kansasii (strain type-SWK) at pH 6.6; type: functional; procedure, shortened: as §3
# [47] = system: Mycobacterium tuberculosis; assay: as §8; type: functional; procedure, shortened: as §2
# [48] = system: Mycobacterium tuberculosis; assay: In vitro inhibitory activity against Mycobacterium tuberculosis (strain type-ATCC 35828) at pH 6.6; type: functional; procedure, shortened: as §1
# [49] = Mycobacterium tuberculosis, read-out: MIC
smiles,measurement,setting,value
O=C(Oc1c(F)c(F)c(F)c(F)c1F)c1cnccn1,MIC,[1],100 µg/mL
same,MIC,[2],12.5 µg/mL
same,MIC,Mycobacterium kansasii [3],> 200 µg/mL
same,MIC,[4],100 µg/mL
same,MIC,Mycobacterium kansasii [5],25 µg/mL
same,MIC,[6],12.5 µg/mL
C=CCOC(=O)c1cnccn1,MIC,[1],200 µg/mL
same,MIC,[2],6.25 µg/mL
same,MIC,Mycobacterium kansasii [7],6.25 µg/mL
same,MIC,[4],200 µg/mL
same,MIC,[8],< 3.12 µg/mL
same,MIC,[9],3.12 µg/mL
same,MIC,[10],6.25 µg/mL
same,MIC,[11],6.25 µg/mL
same,MIC,[12],6.25 µg/mL
same,MIC,Mycobacterium kansasii [13],6.25 µg/mL
same,MIC,[14],3.12 µg/mL
same,MIC,[15],< 3.12 µg/mL
same,MIC,[16],3.12 µg/mL
same,MIC,[6],< 3.12 µg/mL
same,MIC,[17],3.12 µg/mL
same,MIC,[18],6.25 µg/mL
same,MIC,Mycobacterium kansasii [19],< 3.12 µg/mL
same,MIC,Mycobacterium kansasii [20],12.5 µg/mL
same,MIC,[21],6.25 µg/mL
same,MIC,[22],6.25 µg/mL
same,MIC,[23],3.12 µg/mL
same,MIC,[24],< 3.12 µg/mL
O=C(Oc1ccc(-c2ccccc2)cc1)c1cnccn1,MIC,[1],100 µg/mL
same,MIC,[25],50 µg/mL
same,MIC,[2],25 µg/mL
same,MIC,Mycobacterium kansasii [3],100 µg/mL
same,MIC,Mycobacterium kansasii [5],25 µg/mL
same,MIC,[6],6.25 µg/mL
O=C(OCCBr)c1cnccn1,MIC,[1],> 200 µg/mL
same,MIC,[25],> 200 µg/mL
same,MIC,Mycobacterium kansasii [3],> 200 µg/mL
O=C(OC(C(F)(F)F)C(F)(F)F)c1cnccn1,MIC,[2],200 µg/mL
same,MIC,[10]; [49],100 µg/mL
NC(=O)c1cnccn1 [PYRAZINAMIDE],MIC,[26],> 200 µg/mL
same,MIC,Mycobacterium kansasii [7],> 200 µg/mL
same,MIC,Mycobacterium kansasii [27],> 200 µg/mL
same,MIC,[28],>200 µg/mL
same,MIC,[29],12.5 µg/mL
same,MIC,[30],25 µg/mL
same,MIC,[31],25 µg/mL
same,MIC,[32],50 µg/mL
same,MIC,Mycobacterium kansasii [13],> 200 µg/mL
same,MIC,[33],12.5 µg/mL
same,MIC,[34],25 µg/mL
same,MIC,[35],25 µg/mL
same,MIC,[36],200 µg/mL
same,MIC,[37],12.5 µg/mL
same,MIC,[38],50 µg/mL
same,MIC,[39],> 200 µg/mL
same,MIC,[21],> 200 µg/mL
same,MIC,[40],50 µg/mL
same,MIC,[41],25 µg/mL
same,MIC,Mycobacterium kansasii [42],> 200 µg/mL
same,MIC,[43],50 µg/mL
same,MIC,[44],> 200 µg/mL
O=C(O)c1cnccn1 [PYRAZINOIC ACID],MIC,Mycobacterium kansasii [45],> 200 µg/mL
same,MIC,[28]; [49],200 µg/mL
same,MIC,[29],50 µg/mL
same,MIC,Mycobacterium kansasii [46],> 200 µg/mL
same,MIC,[47],50 µg/mL
same,MIC,[36],> 200 µg/mL
same,MIC,[48],> 200 µg/mL
same,MIC,[44],100 µg/mL
